Results of several laboratories.
Compare with care: the assays were run in different laboratories.
Target: Serine/threonine-protein kinase PAK 6 (PAK6, Homo sapiens, UniProt Q9NQU5)

CS(=O)(=O)N1CCCC(NC(=O)[C@H](CCC2CCCCC2)NC(=O)c2ccc(CNC(=O)c3cnc4ccccn34)cc2)C1 (some centres unmarked) — remaining binding (cell-free assay, competition with immobilised ligand; 0.1 µM): 100%
Cc1cnn2ncc(-c3ccnc(N(C)C)n3)c2c1 — remaining binding (binding; 1 µM): 93%
N#CC1(c2ccccn2)CCN(Cc2cc(C(=O)N3CCCC3)c(=O)n3ccccc23)CC1 — remaining binding (cell-free assay, competition with immobilised ligand; 1 µM): 100%
F[C@@H]1CCN(c2nccc(-c3cnn4ncccc34)n2)C1 — remaining binding (binding; 1 µM): 100%
O=C(NCCCN1CCOCC1)c1ccc(Nc2ncc(Cl)c(-c3ccc(Cl)s3)n2)cc1 — remaining binding (binding, competition with immobilised ligand; 1 µM): 74%
O=C(Nc1c[nH]nc1C(=O)NC1CCNCC1)c1cc(F)cc(F)c1 — remaining binding (binding, competition with immobilised ligand; 1 µM): 100%
COc1cnc(Nc2cccc(S(N)(=O)=O)c2)nc1N1CCN(c2ccccc2)C(=O)C1 — remaining binding (binding, competition with immobilised ligand; 1 µM): 100%
CO[C@@H](C)c1c(Nc2ccc([C@@H](N(C)C(=O)C3CCS(=O)(=O)CC3)C(F)(F)F)cc2)cnc2cc(Cl)nn12 — remaining binding (cell-free assay, competition with immobilised ligand; 1 µM): 100%
O=C(NCCCN1CCOCC1)c1ccc(Nc2nccc(-c3cc4ccccc4s3)n2)cc1 — remaining binding (binding, competition with immobilised ligand; 1 µM): 90%
CNC(=O)Nc1ccc2c(c1)CC[C@@]21OC(=O)N(CC(=O)N(Cc2ccc(F)cc2)[C@@H](C)C(F)(F)F)C1=O — remaining binding (cell-free assay, competition with immobilised ligand; 1 µM): 91%
C[C@@H](c1ccc(-n2cnc3c(N)ncnc32)cc1)N1CCc2nn(C)c(Cc3ccccc3)c2C1=O — remaining binding (binding, competition with immobilised ligand; 0.1 µM): 96%
c1ccc(N2CCN(Cc3nc4ccccc4[nH]3)CC2)nc1 — remaining binding (cell-free assay, competition with immobilised ligand; 1 µM): 100%
N[C@@H]1CCN(c2nccc(-c3cnn4ncccc34)n2)C1 — remaining binding (binding; 1 µM): 100%
COc1ncc2cc3ccccc3nc2c1C#N — remaining binding (cell-free assay, competition with immobilised ligand; 5 µM): 94%
c1cnn2ncc(-c3ccnc(N4CCC45COC5)n3)c2c1 — remaining binding (binding; 1 µM): 81%
CN(C)C(=O)Cn1cc(-c2nc(C3(c4ccc(-c5cnc(N)nc5)cc4)CC3)no2)cn1 — remaining binding (cell-free assay, competition with immobilised ligand; 1 µM): 100%
CC1CCCN1c1nccc(-c2cnn3ncccc23)n1 (centres unmarked) — remaining binding (binding; 1 µM): 100%
O=C(c1ccc(Nc2ncc(Cl)c(-c3ccc(Cl)s3)n2)cc1)N1CCC(N2CCCC2)CC1 — remaining binding (binding, competition with immobilised ligand; 1 µM): 52%
C[C@H]1CCN(c2nccc(-c3cnn4ncccc34)n2)C1 — remaining binding (binding; 1 µM): 80%
CCN1CCN(Cc2ccc(C(=O)Nc3ccc(C)c(Oc4ccc5c(c4)CC(=O)N5)c3)cc2C(F)(F)F)CC1 — remaining binding (binding, competition with immobilised ligand; 1 µM): 100%
